Compound activity (PubChem)
PHOSPHO1 inh: PubChem AID 1565; 290,000 compounds, 1.1% hits; inhibition, % at 13.3 µM; Phosphoethanolamine/phosphocholine phosphatase (Homo sapiens), Q8TCT1; recombinant PHOSPHO1, absorbance phosphatase assay; in the data active = inhibition above about 60%
Wee1 degr inh: Wee1 degradation inhibitors, primary screen, cell-based, HeLa, Wee1K328M-luciferase, luminescence | HeLa Luc-Wee1K328M stability; 100% = proteasome inhibitor MG132 effect | Wee1-like protein kinase (Homo sapiens), P30291 | AID 1321, 2008 | reporter increase, % at 5 µM | 220,000 compounds, 1.2% hits;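 active = activation above the mean of all tested compounds plus 3 SD, set per screening run, cut at about 8.8% in these data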;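 also: cells exposed to compound for 20 h before luminescence read; 0% = DMSO alone and 100% = MG132 at 30 µM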
Target sequence (P30291 whole entry K328M): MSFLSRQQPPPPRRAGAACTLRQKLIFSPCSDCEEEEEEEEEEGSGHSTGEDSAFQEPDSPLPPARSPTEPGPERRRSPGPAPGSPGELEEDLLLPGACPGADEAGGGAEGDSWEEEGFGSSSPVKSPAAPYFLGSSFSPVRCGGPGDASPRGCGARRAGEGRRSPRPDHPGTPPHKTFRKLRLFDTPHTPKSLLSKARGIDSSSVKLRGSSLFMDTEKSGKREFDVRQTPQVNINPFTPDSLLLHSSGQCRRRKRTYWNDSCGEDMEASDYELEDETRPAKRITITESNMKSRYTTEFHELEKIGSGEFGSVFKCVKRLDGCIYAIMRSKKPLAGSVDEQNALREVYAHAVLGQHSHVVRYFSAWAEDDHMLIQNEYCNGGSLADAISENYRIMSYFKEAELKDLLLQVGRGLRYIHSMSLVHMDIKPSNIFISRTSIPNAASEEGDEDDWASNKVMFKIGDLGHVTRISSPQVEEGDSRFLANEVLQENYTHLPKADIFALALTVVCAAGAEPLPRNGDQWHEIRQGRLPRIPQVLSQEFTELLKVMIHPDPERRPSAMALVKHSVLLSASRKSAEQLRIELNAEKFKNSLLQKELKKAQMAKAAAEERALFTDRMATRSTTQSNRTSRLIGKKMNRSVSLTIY
Runt-SMMHC FRET: inhibitors of RUNX1 Runt–CBFb-SMMHC binding, primary screen, biochemical, FRET, Cerulean-Runt, Venus-CBFb-SMMHC, uHTS. inhibition, % at 20 µM. Runt-related transcription factor 1 (Homo sapiens) + Core-binding factor subunit beta …. 220,000 compounds, 0.74% hits. Cerulean-Runt/Venus-CBFb-SMMHC FRET ratio 530/480, 1 h;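 active = mean inhibition across duplicate retests at 20 µM reaching about 50%, limit read from the data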;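 also: 0% = DMSO wells and 100% = wells with excess untagged CBFb-SMMHC; inhibitors lower the FRET ratio by blocking Runt binding to CBFb-SMMHC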
HMGR II inh: inhibitors of E. faecalis class II HMGR, primary screen, biochemical, Enterococcus faecalis. HMG-CoA reductase (Enterococcus faecalis, mvaE). purified E. faecalis HMGR, NADPH absorbance 340 nm kinetic. inhibition, % at 10 µM. 190,000 compounds, 0.41% hits;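 active = inhibition above a set limit, the median over all tested compounds plus 3 SD, cut at about 9.5% in these data; inconclusive = no clear call, values can overlap the other calls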;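 also: enzyme runs in reverse so mevalonate oxidation gives rising NADPH absorbance; 0% = complete reaction with DMSO and 100% = background rate lacking mevalonate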
Runt-CBFb FRET: inhibitors of RUNX1 Runt–CBFb binding, primary screen, biochemical, FRET, Cerulean-Runt, Venus-CBFb, uHTS | inhibition, % at 20 µM | Cerulean-Runt/Venus-CBFb FRET ratio 530/480, 1 h | AID 1496, 2009 | 220,000 compounds, 0.46% hits | Runt-related transcription factor 1 (Homo sapiens) + Core-binding factor subunit beta …;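 active = inhibition over about 50% at 20 µM in the single-dose screen, limit read from the data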;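 also: 0% = DMSO wells and 100% = excess unlabeled CBFb competitor control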
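test system = Cerulean-tagged RUNX1 Runt domain (FRET donor) fusion protein | reagent = Venus-CBFb binding partner, 100 nM | incubation = protein complex preformed 1 h, compound exposure 1 h, room temperature, dark | detection = FRET fluorescence | read-out basis = loss of energy transfer signal | controls = 5 µM unlabeled CBFb as full-inhibition high control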
RanGTP-Imp inh: inhibitors of RanGTP-importin-beta interaction, primary screen, biochemical, FRET, CFP-Ran, YFP-importin-beta, homogeneous; Ran GTPase (GTP-bound) - importin-beta complex; cell-free CFP-Ran/YFP-importin-beta FRET ratio; inhibition, % (concentration not given with the values); 300,000 compounds, 1.1% hits; AID 2216, 2009;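 active = more than half of the replicate wells show a fall in the fluorescence ratio signal beyond about 16%, limit read from the data, passing the limit was not always enough; inconclusive = exactly half of the replicate wells pass the set limit; inactive = fewer than half of replicates pass the limit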;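 also: 0% = DMSO wells and 100% = Ran loaded with GDP instead of GTP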
An asterisk follows results filed as active. Shown are actives, neighbours in structure and some others; about 3.4% of the full set was active somewhere.

How did O=C(O)CCCN1C(=O)C2C3CC(C2C1=O)C1C(c2ccccc2)c2sc(=O)n(-c4ccccc4)c2SC31 (centres undefined) do in these assays?
PHOSPHO1 inh: -7.3; Wee1 degr inh: 3.4; Runt-SMMHC FRET: -5.8; HMGR II inh: -5.6; Runt-CBFb FRET: -2.7; RanGTP-Imp inh: -2.7

What do the screens show for `Cn1ncc([N+](=O)[O-])c1C(=O)n1nnc2ccccc21`?
PHOSPHO1 inh: 8.8; Wee1 degr inh: 27.5*; Runt-SMMHC FRET: 0.4; HMGR II inh: -1.3

Results for COc1ccc(Cn2c(O)c(C=Nc3ccc(O)cc3)c3ccccc3c2=O)cc1 ?
PHOSPHO1 inh: 23.2; Wee1 degr inh: 0.6; Runt-SMMHC FRET: 8.6; HMGR II inh: 0.1; Runt-CBFb FRET: -175.4; RanGTP-Imp inh: 30.4*

Results for CN(C)c1ccc(C2C3C(=O)NC(=O)C3ON2c2ccc(Cl)cc2)cc1 (centres undefined) ?
PHOSPHO1 inh: 23.9; Wee1 degr inh: -1.9; Runt-SMMHC FRET: 2.2; HMGR II inh: -3.7; Runt-CBFb FRET: 5.7; RanGTP-Imp inh: 22.0*

How did CS(=O)(=O)Nc1cccc(C2=NN(C(=O)CCCC(=O)O)C(c3cccs3)C2)c1 (centres undefined) do in these assays?
PHOSPHO1 inh: -6.8; RanGTP-Imp inh: -5.0

What do the screens show for `O=C1c2ccccc2C(=O)C1c1nccc2ccccc12`?
PHOSPHO1 inh: -22.8; Wee1 degr inh: 10.4*; Runt-SMMHC FRET: -57.7; HMGR II inh: 0.1; Runt-CBFb FRET: -28.1; RanGTP-Imp inh: -6.7

What do the screens show for `COc1ccccc1OCCNC(=O)C(=O)c1c[nH]c2ccccc12`?
PHOSPHO1 inh: 26.8; Wee1 degr inh: 3.1; Runt-SMMHC FRET: -1.5; Runt-CBFb FRET: 1.4; RanGTP-Imp inh: -2.2

Results for C=CCN(CC=C)CC(O)CN(c1cc([N+](=O)[O-])ccc1OC)S(=O)(=O)c1ccccc1 (centres undefined) ?
PHOSPHO1 inh: -1.1; Wee1 degr inh: 0.1; Runt-SMMHC FRET: -2.3; HMGR II inh: -4.1; Runt-CBFb FRET: 0.5; RanGTP-Imp inh: inconclusive

What do the screens show for `Cc1ccc(NC2CCCCC2NS(=O)(=O)c2ccccc2)c(C)c1` (centres undefined)?
PHOSPHO1 inh: -44.5; RanGTP-Imp inh: -1.4

Results for COc1ccc(-c2cc3ccc(OCC(C)=O)cc3oc2=O)cc1 ?
PHOSPHO1 inh: 30.2; RanGTP-Imp inh: 2.4

Results for CCCN1CCc2c(sc(NC(=O)c3ccc(S(=O)(=O)N4CCCC4)cc3)c2C(N)=O)C1 ?
PHOSPHO1 inh: 12.6; RanGTP-Imp inh: 8.6

How did CCOC(=O)C1(Cc2cccc(Cl)c2)CCCN(C(=O)c2ccco2)C1 (centres undefined) do in these assays?
PHOSPHO1 inh: 15.9; RanGTP-Imp inh: 3.1

What do the screens show for `COc1ccc(CCN2CC(C(=O)OCC(=O)Nc3c(C)nn(-c4ccccc4)c3C)CC2=O)cc1OC` (centres undefined)?
RanGTP-Imp inh: -2.8

What do the screens show for `CC(=O)NCCC1CCN(c2nc3nonc3nc2N(C)Cc2ccccc2)CC1`?
PHOSPHO1 inh: 48.2; Wee1 degr inh: -0.2; Runt-SMMHC FRET: 1.5; HMGR II inh: 0.3; Runt-CBFb FRET: -0.3; RanGTP-Imp inh: -4.0

What do the screens show for `O=C(COc1ccccc1Cl)Nc1ccc(CN2CCCCC2)cc1`?
PHOSPHO1 inh: 37.0; Wee1 degr inh: 0.4; Runt-SMMHC FRET: -1.5; HMGR II inh: -6.2; Runt-CBFb FRET: -1.2; RanGTP-Imp inh: 30.9*

Results for Cc1nc(NC(=O)c2ccccc2)sc1Cc1ccc2c(c1)OCO2 ?
PHOSPHO1 inh: -2.0; Wee1 degr inh: -0.4; Runt-SMMHC FRET: -3.9; HMGR II inh: -2.1; Runt-CBFb FRET: 1.6; RanGTP-Imp inh: -0.9

Results for Cc1cc(C)n2cc(CSc3nnc(-c4ccccc4)o3)nc2n1 ?
PHOSPHO1 inh: 78.5*; Wee1 degr inh: -3.1; Runt-SMMHC FRET: -0.2; HMGR II inh: 0.4; Runt-CBFb FRET: 0.3; RanGTP-Imp inh: -1.5

What do the screens show for `CCCOc1c(Br)cc(C2C3=C(CCCC3=O)N(C)C3=C2C(=O)CCC3)cc1OC`?
PHOSPHO1 inh: 3.2; Wee1 degr inh: -1.0; Runt-SMMHC FRET: 79.2*; HMGR II inh: 4.5; Runt-CBFb FRET: -1.9; RanGTP-Imp inh: 106.9*

What do the screens show for `O=C(NCC(=O)N(c1cccnc1)C(C(=O)NC1CCCC1)c1cccs1)c1cccs1` (centres undefined)?
PHOSPHO1 inh: 3.4; Wee1 degr inh: 0.0; HMGR II inh: 2.5; RanGTP-Imp inh: -1.0

How did CN1/C(=C/C(=O)c2ccc(Cl)cc2)Sc2cc3c(cc21)OCO3 do in these assays?
PHOSPHO1 inh: -1.0; Wee1 degr inh: 0.0; Runt-SMMHC FRET: -78.6; HMGR II inh: -2.6; Runt-CBFb FRET: -56.3; RanGTP-Imp inh: 36.1*

How did COc1cccc(CN2CCN(Cc3ccc(C#CC(C)(C)O)s3)CC2CCO)c1 (centres undefined) do in these assays?
PHOSPHO1 inh: 26.2; Wee1 degr inh: 10.1*; Runt-SMMHC FRET: 1.3; HMGR II inh: -4.1; Runt-CBFb FRET: 0.2; RanGTP-Imp inh: 3.9

Results for CC(=O)C1=C(C)NC(SCC(=O)c2cc(Cl)ccc2Cl)=C(C#N)C1c1ccco1 (centres undefined) ?
PHOSPHO1 inh: 77.8*; Wee1 degr inh: 5.1; Runt-SMMHC FRET: -14.8; Runt-CBFb FRET: 6.3; RanGTP-Imp inh: -47.0

How did CCc1c(C)c(C#N)c2nc3ccccc3n2c1NCc1ccco1 do in these assays?
PHOSPHO1 inh: 13.0; Wee1 degr inh: -2.8; Runt-SMMHC FRET: 71.6*; HMGR II inh: -3.3; Runt-CBFb FRET: 21.4; RanGTP-Imp inh: inconclusive

What do the screens show for `CCCC[C@@H](CN[C@H](C)CNC)NCC1CCC(C(C)(C)C)CC1` (some centres undefined)?
PHOSPHO1 inh: 35.7; RanGTP-Imp inh: 2.5

Results for Cc1noc(NS(=O)(=O)c2ccc(NC(=O)c3cnc4n(c3=O)CCS4)cc2)c1C ?
PHOSPHO1 inh: 2.5; Wee1 degr inh: 0.1; Runt-SMMHC FRET: 3.3; HMGR II inh: 0.2; Runt-CBFb FRET: -4.4; RanGTP-Imp inh: -8.3

Results for Cc1c(NC(=O)CSc2nnc3c4ccccc4n(CCc4ccccc4)c3n2)c(=O)n(-c2ccccc2)n1C ?
PHOSPHO1 inh: 63.9*; Wee1 degr inh: -1.5; Runt-SMMHC FRET: -1.5; HMGR II inh: -4.6; Runt-CBFb FRET: -7.4; RanGTP-Imp inh: inconclusive

How did COc1ccc(NC(=O)Cn2cccc2)cc1Cl do in these assays?
PHOSPHO1 inh: -1.6; Wee1 degr inh: -2.6; Runt-SMMHC FRET: -0.8; HMGR II inh: 10.6*; Runt-CBFb FRET: 2.6; RanGTP-Imp inh: -2.6

Results for CNC(=O)c1c(NC(=O)c2ccc(S(=O)(=O)N3CC(C)OC(C)C3)cc2)sc2c1CCN(C(C)C)C2 (centres undefined) ?
PHOSPHO1 inh: 27.0; RanGTP-Imp inh: 62.3*

What do the screens show for `CC(C)c1ccc(N2C(=O)CC(Sc3ncn[nH]3)C2=O)cc1` (centres undefined)?
PHOSPHO1 inh: 93.1*; Wee1 degr inh: 2.9; Runt-SMMHC FRET: 8.8; HMGR II inh: -2.6; Runt-CBFb FRET: 21.2; RanGTP-Imp inh: 2.1
